Data published in ChEMBL document CHEMBL1141843, “Sesquiterpene esters from Celastrus orbiculatus and their structure-activity relationship on the modulation of multidrug resistance” (J Nat Prod, 1999).

What was measured:
KB-V1 [1] = test: Reversal of P-glycoprotein-mediated multidrug resistance assessed as ratio of taxol IC50 for drug-resistant human KB-V1 cells to taxol IC50 for human drug-sensitive KB-3-1 cells at 10 uM after 48 hrs by SRB method; type: cell-based
How it was run: (§1)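 KB-3-1 and resistant KB-V1 cells seeded overnight, then treated for 48 h with a concentration range of adriamycin, vinblastine or taxol plus 10 μM modulator. Growth read by SRB at 570 nm and IC50 taken against vehicle controls. Relative resistance = IC50 in KB-V1 / IC50 in KB-3-1.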

KB-V1 [2] = test: Reversal of P-glycoprotein-mediated multidrug resistance assessed as ratio of adriamycin IC50 for drug-resistant human KB-V1 cells to adriamycin IC50 for human drug-sensitive KB-3-1 cells at 10 uM after 48 hrs by SRB method; type: cell-based; how it was run: as §1
[3] = Cytotoxicity against human KB31 cells after 48 hrs by SRB method; type: functional, cell-based; conditions: KB 3-1, 48 h
How it was run: (§2)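 KB-3-1 and KB-V1 cells grown in DMEM with 2 mM L-glutamine and 10% heat-inactivated FCS at 37 °C, 5% CO2. KB-V1 kept under VLB. 2.5-5.0×10^3 cells/well seeded in 5% FCS medium, attached overnight, then exposed to compound for 48 h. Vehicle was DMSO or MeOH, final <0.5%. Read by SRB: TCA fixation, 0.4% SRB stain, Tris solubilization, absorbance at 570 nm. Mean ± S.D. of two experiments.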

KB-V1 [4] = test: Reversal of P-glycoprotein-mediated multidrug resistance assessed as ratio of IC50 for human KB-V1 cells to IC50 for human KB-V1 cells in presence of 100 nM vinblastine; type: cell-based
How it was run: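 KB-V1 cells given compound alone or with 100 nM vinblastine for 48 h. Growth read by SRB at 570 nm and IC50 taken against vehicle controls. Enhancement factor = IC50 in KB-V1 without VLB / IC50 with VLB. Mean ± S.D. of two experiments.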

[5] = Cytotoxicity against vinblastine resistant human KBV1 cells after 48 hrs by SRB method; type: functional, cell-based; conditions: KB-V1, 48 h; how it was run: as §2
KB-V1 [6] = test: Reversal of P-glycoprotein-mediated multidrug resistance assessed as ratio of vinblastine IC50 for drug-resistant human KB-V1 cells to vinblastine IC50 for human drug-sensitive KB-3-1 cells at 10 uM after 48 hrs by SRB method; type: cell-based; how it was run: as §1
[7] = Cytotoxicity against vinblastine resistant human KBV1 cells after 48 hrs in presence of 100 nM vinblastine by SRB method; type: functional, cell-based; conditions: KB-V1, 48 h; how it was run: as §2

| SMILES | Ratio IC50 (KB-V1 [1]) | Ratio IC50 (KB-V1 [2]) | IC50 [3] | Ratio IC50 (KB-V1 [4]) | IC50 [5] | Ratio IC50 (KB-V1 [6]) | IC50 [7] |
| --- | --- | --- | --- | --- | --- | --- | --- |
| CC(=O)O[C@H]1[C@@H](OC(=O)c2ccco2)C[C@@H](C)[C@]23OC(C)(C)[C@H](C[C@H](OC(=O)c4ccccc4)[C@]12C)[C@H]3OC(=O)c1ccco1 [ORBICULIN F] | 11 | 4.4 | 32.4 µM | 35.7 | 39.3 µM | 8.9 | 1.1 µM |
| CC(=O)O[C@H]1C[C@@H](C)[C@]23OC(C)(C)[C@H](C[C@H](OC(=O)c4ccccc4)[C@]2(C)[C@H]1OC(C)=O)[C@H]3OC(=O)c1ccco1 [ORBICULIN E] | 2.6 | 1.8 | 28.3 µM | 66.2 | 33.1 µM | 1.6 | 0.5 µM |
| CC(=O)O[C@H]1C[C@@H](C)[C@]23OC(C)(C)[C@H](C[C@H](OC(=O)c4ccccc4)[C@]2(C)[C@H]1OC(C)=O)[C@H]3OC(=O)c1ccccc1 [ORBICULIN A] | 1.2 | 3 | 31.6 µM | 80 | 32 µM | 0.9 | 0.4 µM |
| CC(=O)O[C@H]1[C@@H](OC(=O)c2ccccc2)C[C@@H](C)[C@]23OC(C)(C)[C@H](C[C@H](OC(=O)c4ccccc4)[C@]12C)[C@H]3OC(=O)c1ccccc1 [ORBICULIN G] | 143 | 153 | 26.4 µM | 5.9 | 28.6 µM | 168 | 4.8 µM |
| CC(=O)O[C@H]1CC[C@@H](C)[C@]23OC(C)(C)[C@H](C[C@H](OC(=O)c4ccccc4)[C@]12C)[C@H]3OC(=O)c1ccco1 [ORBICULIN B] | – | – | 268 µM | 12.5 | 246 µM | – | 19.6 µM |
| CC(=O)O[C@H]1CC[C@@H](C)[C@]23OC(C)(C)[C@H](C[C@H](OC(=O)c4ccco4)[C@]12C)[C@H]3OC(=O)c1ccco1 [ORBICULIN D] | – | – | 16.8 µM | 14.8 | 17.8 µM | – | 1.2 µM |
| CC(=O)O[C@H]1CC[C@@H](C)[C@]23OC(C)(C)[C@H](C[C@H](OC(=O)c4ccccc4)[C@]12C)[C@H]3OC(=O)c1ccccc1 | – | – | 10.5 µM | 6.4 | 12.3 µM | – | 1.9 µM |
| CC(=O)O[C@H]1C[C@@H](C)[C@]23OC(C)(C)[C@H](C[C@H](OC(=O)c4ccccc4)[C@]2(C)[C@H]1OC(C)=O)[C@H]3OC(C)=O | 3.7 | 8.3 | 41.3 µM | 87 | 34.8 µM | 2.3 | 0.4 µM |
| CC(=O)OC[C@@]12[C@@H](OC(C)=O)CC[C@@H](C)[C@]13OC(C)(C)[C@H](C[C@@H]2OC(=O)c1ccccc1)[C@H]3OC(C)=O | 10 | 5.5 | 85.3 µM | 79.4 | 79.4 µM | 12.9 | 1 µM |
| CC(=O)OC[C@]12[C@@H](OC(=O)c3ccccc3)C[C@@H]3[C@@H](OC(C)=O)[C@]1(OC3(C)C)[C@H](C)C[C@H](OC(=O)c1ccccc1)[C@@H]2OC(C)=O | 3.9 | 1.4 | 27.3 µM | 57.2 | 28.6 µM | 2.7 | 0.5 µM |
| CC(=O)O[C@H]1CC[C@@H](C)[C@]23OC(C)(C)[C@H](C[C@H](OC(=O)c4ccco4)[C@]12C)[C@H]3OC(=O)c1ccccc1 [ORBICULIN C] | – | – | 8.6 µM | 9.6 | 9.6 µM | – | 1 µM |
